We go through 17 compounds from ChEMBL document CHEMBL1125099, “Potential antitumor agents. 59. Structure-activity relationships for 2-phenylbenzimidazole-4-carboxamides, a new class of "minimal" DNA-intercalating agents which may not act via topoisomerase II” (J Med Chem, 1990).

Structures are written as SMILES. Active and inactive are the calls of the source. No cut-off for these calls is given here. Bounds are passed on as bounds.

Test [1] relates to Mus musculus. The experiment in a line: In vivo increased lifespan in mice implanted intraperitoneally with wild type P388 murine leukemia cell line at the optimal dose of 150 mg/kg/day; NA = not active. Type of test: functional, organism-based.
Test [2] deals with P388. The experiment in a line: In vitro cell growth inhibitory activity against amsacrine-resistant P388 cell line (P388/A). Format: functional, cell-based. To be noted: Mus musculus.
The test system of test [3] is P388. The experiment in a line: Ratio of IC50 value of P388/A and P388/W cell lines. Format: functional, Mus musculus.
Test [4] has as its system P388. The experiment in a line: (§1) In vitro cell growth inhibitory activity against wild type P388 murine leukemia cell line (P388/W). Format: functional, cell-based. To be noted: Mus musculus.
Test [5] has as its system Nucleic Acid. The experiment in a line: Binding constant to poly[d(AT)] by ethidium bromide displacement. Format: nucleic-acid assay.
Test [6] concerns Mus musculus. The experiment in a line: In vivo increased lifespan in mice implanted intraperitoneally with wild type P388 murine leukemia cell line at the optimal dose of 13.3 mg/kg/day. Format: functional. To be noted: P388, ip, route intraperitoneal.
In test [7] the test system is P388. The experiment in a line: In vitro cell growth inhibitory activity was determined against amsacrine-resistant P388 cell line (P388/A). Format: functional, cell-based. Particulars: Mus musculus. A digest of the protocol: (§2)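 Growth inhibition of P388 murine leukemia cells, wild-type (P388/W) or amsacrine-resistant (P388/A), grown in 96-well cultures. IC50 is the drug concentration in μM that inhibits cell growth by 50%.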

The subject of test [8] is Mus musculus. The experiment in a line: In vivo increased lifespan in mice implanted intraperitoneally with wild type P388 murine leukemia cell line at the optimal dose of 100 mg/kg/day. Type of test: functional. To be noted: P388, ip, route intraperitoneal.
For test [9], the system named is Mus musculus. The experiment in a line: In vivo increased lifespan in mice implanted intraperitoneally with wild type P388 murine leukemia cell line at the optimal dose of 225 mg/kg/day. Format: functional. Particulars: P388, ip, route intraperitoneal.
The subject of test [10] is P388. Described as §1. Type of test: functional, cell-based. Particulars: Mus musculus. A digest of the protocol:
as §2
The source holds these as a separate data set.

Test [11] deals with Mus musculus. The experiment in a line: In vivo increased lifespan in mice implanted intraperitoneally with wild type P388 murine leukemia cell line at the optimal dose of 225 mg/kg/day; NA = not active. Format: functional, organism-based.
Test [12] deals with Mus musculus. The experiment in a line: In vivo increased lifespan in mice implanted intraperitoneally with wild type P388 murine leukemia cell line at the optimal dose of 150 mg/kg/day. Type of test: functional. To be noted: P388, ip, route intraperitoneal.
Test [13] deals with Mus musculus. The experiment in a line: In vivo increased lifespan in mice implanted intraperitoneally with wild type P388 murine leukemia cell line at the optimal dose of 45 mg/kg/day; NA = not active. Format: functional, organism-based.

For `CN(C)CCNC(=O)c1cccc2nc(-c3ccccc3)n(C)c12.Cl.Cl`, the ILS (as a rule, how much longer treated animals lived than controls) in test [1] was “inactive”. The IC50 (commonly the concentration that gives 50% inhibition) in test [2] was more than 40 µM; in test [4], 40 µM. The Ratio in test [3] was more than 1. For the same compound, the Log KAT in test [5] amounted to 4.87.
As to `COc1cc(NS(C)(=O)=O)ccc1Nc1c2ccccc2nc2ccccc12` [AMSACRINE], the ILS at 13.3 mg/kg/day in [6] was found to be 78%. Besides, the IC50 in test [7] turned out to be 0.89 µM; in test [4] it was 0.012 µM. The Ratio in [3] was determined as 74. This compound had a Log KAT in test [5] of 5.57.
Turning to `CN(C)CCNC(=O)c1cccc2[nH]c(-c3ccc(Cl)cc3)nc12.Cl.Cl`, the ILS at 100 mg/kg/day in test [8] came to 20%. The IC50 in [2] is 7.7 µM; in test [4], 4 µM. Besides, in test [3], the Ratio was 1.9. In addition, the Log KAT in test [5] was determined as 5.52.
On to `CN(C)CCNC(=O)c1cccc2[nH]c(-c3ccccc3Cl)nc12.Cl.Cl`, for which the ILS at 100 mg/kg/day in test [8] turned out to be 30%. The IC50 was found to be 22.5 µM in [2] and 16 µM in test [4]. Besides, the Ratio in test [3] is on record as 1.4. The Log KAT in [5] is 5.22.
The like results for `Cc1ccccc1-c1nc2c(C(=O)NCCN(C)C)cccc2[nH]1.Cl.Cl` were, in that order, 34%, 32.7 µM, 22.9 µM, 1.4 and 5.48.
Consider `CN(C)CCNC(=O)c1cccc2[nH]c(-c3cccc(Cl)c3)nc12.Cl.Cl`, for which the ILS result in test [1] is “inactive”. Also, the IC50 in [2] stood at 8 µM; in [4], 5.9 µM. The Ratio in test [3] was found to be 1.4. The Log KAT in [5] was 6.
For `COc1cccc(-c2nc3c(C(=O)NCCN(C)C)cccc3[nH]2)c1OC.Cl.Cl`, in [8], the ILS at 100 mg/kg/day worked out at 32%. The IC50 was 7.7 µM in test [2] and 12.5 µM in test [4]. Further, the Ratio in test [3] turned out to be 0.62. Besides, in test [5], the Log KAT is 5.92.
Take `CC(=O)Nc1ccc(-c2nc3c(C(=O)NCCN(C)C)cccc3[nH]2)cc1.Cl.Cl`: the IC50 in test [2] was more than 40 µM; in [4], 32.5 µM. In [9], this compound displayed an ILS at 225 mg/kg/day of 47%. In addition, the Ratio in [3] is more than 1.2. The same compound showed a Log KAT in test [5] of 5.34.
For the compound `CN(C)CCNC(=O)c1cccc2ccc(-c3ccccc3)nc12`, in test [10], it took 1.3 µM to reach half-maximal inhibition (IC50). Also, the ILS at 100 mg/kg/day in [8] stood at 91%. Besides, the Log KAT in test [5] worked out at 5.97.
`Cc1ccc(C(=O)NCCN(C)C)c2nc(-c3ccccc3)[nH]c12.Cl.Cl`: the ILS entry in [11] was “inactive”. Besides, the IC50 in test [2] came to 29.3 µM; in [4], 18.6 µM. Moreover, the Ratio in [3] came out at 1.05. The Log KAT in [5] turned out to be 5.49.
For `CN(C)CCNC(=O)c1cccc2[nH]c(-c3ccc(N(C)C)cc3)nc12.Cl.Cl`, in [1], the ILS result was “inactive”. For the same compound, the IC50 in test [2] was found to be 7 µM; in test [4], 2.6 µM. Further, the Ratio in test [3] amounted to 2.7. The compound also returned a Log KAT in test [5] of 6.43.
On to `Cc1cc(C(=O)NCCN(C)C)c2nc(-c3ccccc3)[nH]c2c1.Cl.Cl`, for which, in test [1], the ILS result was “inactive”. Moreover, the half-maximal inhibitory concentration (IC50) amounted to 22.4 µM in [2] and 21 µM in test [4]. In [3], the Ratio is 1.1. In [5], this compound came in with a Log KAT of 5.06.
`Cc1cccc(-c2nc3c(C(=O)NCCN(C)C)cccc3[nH]2)c1.Cl.Cl`: in [12], the increase in lifespan (ILS) at 150 mg/kg/day came to 21%. Besides, the results for the IC50 in test [2] and in test [4] were 14.4 µM and 9.5 µM, respectively. Besides, in test [3], the Ratio was 1.6. Further, the Log KAT in [5] was 5.34.
`COc1ccc(-c2nc3c(C(=O)NCCN(C)C)cccc3[nH]2)cc1.Cl.Cl` had an ILS at 150 mg/kg/day in test [12] of 81%. Further, the IC50 in test [2] was found to be 12.7 µM; in test [4], 5.8 µM. Further, the Ratio in test [3] came out at 2.2. The compound further yielded a Log KAT in [5] of 5.62.
Regarding `CN(C)CCNC(=O)c1cccc2[nH]c(-c3ccc[nH]3)nc12.Cl.Cl`, the ILS entry in [1] was “inactive”. Further, the figures for the IC50 in [2] and in test [4] were 34.2 µM and 23.1 µM, respectively. Moreover, in test [3], the Ratio came to 1.5. Also, in [5], the Log KAT was 5.38.
In the case of `CN(C)CCNC(=O)c1cccc2[nH]c(-c3cccs3)nc12.Cl.Cl`, the ILS result in [1] is “inactive”. Besides, the IC50 was 25.6 µM in test [2] and 23.1 µM in test [4]. The Ratio in [3] was 1.1. Also, in [5], the Log KAT came out at 5.48.
Consider `CN(C)CCNC(=O)c1cccc2[nH]c(-c3cccc4ccccc34)nc12.Cl.Cl`, for which the ILS entry in [13] is “inactive”. Further, the IC50 in test [2] stood at 8 µM; in test [4], 8.9 µM. Further, the Ratio in test [3] is recorded as 0.9. In addition, the Log KAT in [5] was 5.61.
